Active and inactive are the calls of the source.
How the values were obtained:
[1] = target: Ubiquitin thioesterase OTUB1 (Homo sapiens) (UniProt Q96FW1); assay: Inhibition of recombinant human His6-Otubain-1 assessed as reduction in cleavage of luminescent substrate Ub-AML at 100 uM
Summary of the method: (§1)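 Purified recombinant DUBs assayed with Ub-AML as luminescent substrate, using the Glo reagent protocol and read on a microplate luminometer.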

[2] = target: Ubiquitin carboxyl-terminal hydrolase 5 (Homo sapiens) (UniProt P45974); assay: Inhibition of human recombinant isopeptidase T assessed as reduction in cleavage of luminescent substrate Ub-AML at 100 uM; summary of the method: as §1
[3] = target: Ubiquitin carboxyl-terminal hydrolase 14 (Homo sapiens) (UniProt P54578); assay: Inhibition of USP14 in intact human HeLa cells assessed as induction of formation of high molecular weight complexes with USP14 at 10 uM incubated for 2 hrs by immunoblot analysis; assay type: cell-based
Summary of the method: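 Intact HeLa cells (DMEM, 10% FBS, about 80% confluent) treated 2 h with vehicle or 10 μM compound, with or without 10 mM DTT or 10 mM GSH. Cells washed in cold PBS and lysed in RIPA with protease and phosphatase inhibitors. High-MW species detected by SDS-PAGE immunoblot; shorter exposures served as loading control.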

Measured: inhibition

Chain of Ubiquitin carboxyl-terminal hydrolase 14 (Homo sapiens) (P54578 whole entry): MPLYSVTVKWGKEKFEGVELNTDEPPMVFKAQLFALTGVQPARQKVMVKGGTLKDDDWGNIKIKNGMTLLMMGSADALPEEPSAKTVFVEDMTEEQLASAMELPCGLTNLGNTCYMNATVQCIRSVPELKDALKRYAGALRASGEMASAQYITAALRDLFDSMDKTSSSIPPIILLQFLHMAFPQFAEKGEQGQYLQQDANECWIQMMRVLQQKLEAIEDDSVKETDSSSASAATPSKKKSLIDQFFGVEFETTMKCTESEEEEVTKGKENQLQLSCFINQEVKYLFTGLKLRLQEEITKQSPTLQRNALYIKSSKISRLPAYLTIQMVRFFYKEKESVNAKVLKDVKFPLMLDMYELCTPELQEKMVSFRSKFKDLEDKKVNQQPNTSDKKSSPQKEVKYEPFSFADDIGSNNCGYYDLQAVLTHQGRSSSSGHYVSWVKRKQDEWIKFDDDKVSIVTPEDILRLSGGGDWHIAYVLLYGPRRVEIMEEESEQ
Chain of Ubiquitin carboxyl-terminal hydrolase 5 (Homo sapiens) (P45974 whole entry): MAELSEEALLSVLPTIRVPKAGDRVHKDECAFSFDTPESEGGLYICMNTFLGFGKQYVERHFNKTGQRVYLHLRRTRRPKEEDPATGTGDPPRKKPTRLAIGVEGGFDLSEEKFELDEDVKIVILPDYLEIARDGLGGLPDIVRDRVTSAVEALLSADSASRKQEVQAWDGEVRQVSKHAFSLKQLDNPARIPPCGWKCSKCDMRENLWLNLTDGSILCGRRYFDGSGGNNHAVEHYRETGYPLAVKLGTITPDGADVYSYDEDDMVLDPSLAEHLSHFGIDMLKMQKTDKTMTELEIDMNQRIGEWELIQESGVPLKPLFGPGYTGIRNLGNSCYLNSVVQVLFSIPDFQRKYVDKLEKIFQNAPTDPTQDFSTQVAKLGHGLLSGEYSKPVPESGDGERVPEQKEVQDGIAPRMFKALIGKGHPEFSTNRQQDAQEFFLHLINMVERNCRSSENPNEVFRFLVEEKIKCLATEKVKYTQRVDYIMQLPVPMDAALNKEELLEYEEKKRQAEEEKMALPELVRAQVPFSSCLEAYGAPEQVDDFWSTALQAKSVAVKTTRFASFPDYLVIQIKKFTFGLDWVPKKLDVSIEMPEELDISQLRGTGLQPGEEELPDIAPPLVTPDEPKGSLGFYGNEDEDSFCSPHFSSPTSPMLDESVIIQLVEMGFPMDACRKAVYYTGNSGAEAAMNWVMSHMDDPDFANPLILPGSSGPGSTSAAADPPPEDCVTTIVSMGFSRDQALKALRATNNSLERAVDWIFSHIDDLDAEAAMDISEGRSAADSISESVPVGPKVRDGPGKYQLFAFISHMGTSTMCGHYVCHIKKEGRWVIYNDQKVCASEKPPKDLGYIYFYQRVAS
Chain of Ubiquitin thioesterase OTUB1 (Homo sapiens) (Q96FW1 whole entry): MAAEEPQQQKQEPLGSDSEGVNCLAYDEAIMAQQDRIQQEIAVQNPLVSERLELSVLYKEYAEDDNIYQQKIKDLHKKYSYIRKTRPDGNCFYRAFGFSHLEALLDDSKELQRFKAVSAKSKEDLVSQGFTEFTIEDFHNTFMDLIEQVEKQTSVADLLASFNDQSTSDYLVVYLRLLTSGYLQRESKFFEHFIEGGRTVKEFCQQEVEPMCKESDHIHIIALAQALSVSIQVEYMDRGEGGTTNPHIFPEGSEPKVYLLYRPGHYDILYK

C=CC(=O)N1C/C(=C\c2ccc([N+](=O)[O-])cc2)C(=O)/C(=C/c2ccc([N+](=O)[O-])cc2)C1
active: all assays above

— ChEMBL document CHEMBL4354861, “Re-Evaluating the Mechanism of Action of α,β-Unsaturated Carbonyl DUB Inhibitors b-AP15 and VLX1570: A Paradigmatic Example of Unspecific Protein Cross-linking with Michael Acceptor Motif-Containing Drugs” (J Med Chem, 2020)
